# Screening results (PubChem)
# A selection: hits, their analogues and other compounds. The true share with any hit is near 1.8%.
# TDP2 absorb – TDP2 (human) inhibition, absorbance primary screen; O95551; recombinant TDP2, T5PNP hydrolysis, p-nitrophenol absorbance 415 nm; inhibition, % at 12.8 µM; hit rate 0.34% among 370,000; AID 720702;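 active = inhibition above the mean of all tested compounds plus 3 SD, set per campaign, cut at about 25% in these data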;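 also: 0% = DMSO with enzyme and 100% = buffer with substrate but no TDP2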
#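 Test system: human TDP2 enzyme; Input: 120 nM TDP2 per well; Buffer or medium: Mg2+-containing Tris-HCl buffer, pH 7.5; Reagent: 5 mM T5PNP; Dosing: 12.8 µM single point, 1% DMSO; Incubation: reaction 2 h, 37 °C; Detection: p-Nitrophenol epi absorbance; Read-out: % inhibition relative to enzyme-containing and enzyme-free wells; Replicates: single well per compound.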
# NSD2 HMT inh – blocks human histone methyltransferase NSD2; NSD2 peptide methylation, AlphaScreen, 120 min; inhibition, % at 12.5 µM; hit rate 0.54% among 310,000; AID 743445; in the data active = inhibition above about 50%
# MBD2 inh – MBD2-methylated oligo binding inhibition | hit rate 0.31% among 370,000 | TR-FRET, MBD2 binding to methylated oligonucleotide | Q9UBB5 | inhibition, % at 4.4 µM; in the data active = inhibition above about 13%
# UHRF1 binding – blocks human UHRF1 binding to methylated DNA; UHRF1 binding to methylated oligo, TR-FRET; inhibition, % at 4.4 µM; hit rate 0.75% among 370,000; Q96T88;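 also: UHRF1 SRA domain binding a hemimethylated CpG hairpin DNA probe; 0% = median of test compound wells and 100% = reference inhibitor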
# Target sequence (Q96T88 whole entry, looked up, the tested form may be a part): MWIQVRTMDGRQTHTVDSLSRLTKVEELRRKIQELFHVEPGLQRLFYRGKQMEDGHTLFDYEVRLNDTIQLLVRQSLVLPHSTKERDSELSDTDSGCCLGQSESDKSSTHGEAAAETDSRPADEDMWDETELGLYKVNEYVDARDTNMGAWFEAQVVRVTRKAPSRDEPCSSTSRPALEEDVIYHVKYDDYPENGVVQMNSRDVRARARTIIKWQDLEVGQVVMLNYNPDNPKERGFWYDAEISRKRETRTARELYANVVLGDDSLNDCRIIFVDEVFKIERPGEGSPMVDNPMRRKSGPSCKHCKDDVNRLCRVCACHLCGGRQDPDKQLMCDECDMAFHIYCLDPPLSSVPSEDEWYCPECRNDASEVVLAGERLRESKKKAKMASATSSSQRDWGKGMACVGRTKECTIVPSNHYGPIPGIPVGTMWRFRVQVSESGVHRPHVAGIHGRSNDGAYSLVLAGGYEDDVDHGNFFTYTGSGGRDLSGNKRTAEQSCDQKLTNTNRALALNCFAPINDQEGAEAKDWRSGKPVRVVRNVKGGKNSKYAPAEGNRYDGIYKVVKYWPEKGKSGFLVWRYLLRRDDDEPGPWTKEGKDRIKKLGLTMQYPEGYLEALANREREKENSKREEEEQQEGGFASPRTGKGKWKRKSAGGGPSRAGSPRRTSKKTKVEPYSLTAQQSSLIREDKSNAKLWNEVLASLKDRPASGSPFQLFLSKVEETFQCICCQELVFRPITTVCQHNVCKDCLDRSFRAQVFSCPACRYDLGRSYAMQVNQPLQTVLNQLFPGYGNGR
# LEDGF integ inh – blocks HIV-1 LEDGF/p75-dependent DNA integration. TR-FRET IN-LEDGF/p75 DNA integration, Eu/Cy5. inhibition, % at 3.7 µM. hit rate 0.64% among 370,000. AID 743269;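 active = inhibition above the screen-wide mean plus 3 SD, cut at about 13% in these data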;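 also: signal is the Cy5 over europium emission ratio at 671 and 618 nm; 0% = plate median of compound wells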
# CASP6 VEID inh – caspase-6 (human) enzyme inhibition; P55212; purified caspase-6, Z-VEID-R110 cleavage fluorescence; inhibition, % at 12.5 µM; hit rate 0.53% among 350,000; AID 686996;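 active = mean inhibition across replicates at least about 35%, with every replicate also reaching that limit, limit read from the data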;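 also: 0% = median of neutral control wells and 100% = no fluorescence left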
# UHRF1 ctr MBD2 – inhibits human UHRF1 binding to methylated oligonucleotide, MBD2 counter-screen. shares compounds with MBD2 inh. TR-FRET. inhibition, % at 4.4 µM. hit rate 25% among 1,000. AID 720530;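 also: UHRF1 SRA domain binding a labeled hemimethylated CpG hairpin DNA; 0% = vehicle only and 100% = reference inhibitor with vehicle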
# MBD2 confirm – MBD2-DBD methyl-DNA binding inhibition, TR-FRET confirmation; AID 720531; TR-FRET MBD2-DBD binding to methylated oligonucleotide; inhibition, % at 4.4 µM; hit rate 26% among 1,000; shares compounds with MBD2 inh; in the data active = inhibition above about 14%
# * = called active by the depositor; . = no result given. Rule as the data show it, unless noted: active = inhibition above about 21%; inactive = the rest.
SMILES,TDP2 absorb,NSD2 HMT inh,MBD2 inh,UHRF1 binding,LEDGF integ inh,CASP6 VEID inh,UHRF1 ctr MBD2,MBD2 confirm
N#Cc1nc(-c2cccs2)oc1NCc1ccc(Cl)cc1,5,2,-4,1,7,.,.,.
COc1ccc(/C=N/NC(=O)c2nn(-c3ccc(Cl)cc3)c(=O)c3c(N)scc23)cc1,12,2,-2,8,11,.,.,.
O=C1CC(c2ccc(O)cc2)Oc2cc(O)cc(O)c21 (centres undefined),9,.,0,-1,4,1,.,.
COC(=O)[C@]12C[C@H](CC(=O)NCC3CCCCC3)C(=O)N(Cc3ccccc3)C1=C[C@H](C(C)(C)C)O[C@@H]2C,7,.,20*,24*,0,1,3,2
CCc1nc(Nc2ccccc2)c2nnn(Cc3ccccc3)c2n1,17,1,3,-6,0,2,.,.
COc1ccc(C(=O)NCCN(C)C)c2nc3ccccc3cc12,3,6,36*,-2,0,-24,16,70*
CON1C(=O)C(=O)N(OC)C2CCCCC21 (centres undefined),-2,-4,7,0,-4,.,.,.
COC(=O)c1ccc2nc(-c3ccc(Cl)cc3)c(Cc3ccccc3)n2c1,2,.,2,23*,-1,-1,.,.
CCN(CC(=O)Nc1ccc2c(c1)OCCO2)CC(=O)Nc1ccc(C)c(S(=O)(=O)N(C)C)c1,3,1,20*,9,1,-1,5,2
Cc1nc2ccc(C(=O)Nc3ccccc3Cl)cc2s1,-14,-2,20*,18,-5,2,6,2
Cc1noc(C)c1NC(=O)Nc1ccc2c(c1)C(=O)N([C@@H](C)CO)C[C@H](C)[C@H](CN(C)Cc1ccncc1)OCCCC[C@H](C)O2,.,.,.,.,.,-1,.,.
COc1ccc(CN(C)C[C@H]2OCCCC[C@H](C)Oc3ccc(N(C)C)cc3C(=O)N([C@H](C)CO)C[C@@H]2C)cc1,.,.,.,.,.,-3,.,.
COc1cc2c(cc1OC)C(C)N(C(=O)C1=NN(c3cccc(C)c3)C(=O)CC1)CC2 (centres undefined),10,6,10,22*,0,0,.,.
O=C(CCSc1nc(-c2ccccc2)c(-c2ccccc2)o1)N1CCCCC1,-7,0,-1,1,0,2,.,.
Cc1noc(C)c1NC(=O)Nc1ccc2c(c1)C(=O)N([C@H](C)CO)C[C@@H](C)[C@@H](CN(C)S(=O)(=O)c1ccc(F)cc1)OCCCC[C@H](C)O2,.,.,.,.,.,-1,.,.
C[C@@H]1CN([C@@H](C)CO)C(=O)Cc2cc(NS(=O)(=O)c3ccccc3)ccc2O[C@H]1CN(C)S(=O)(=O)c1ccccc1,.,.,.,.,.,0,.,.
C#CC[N+]1(CC#Cc2ccccc2)CCCCC1,-9,-3,3,38*,1,-2,.,.
COc1ccc(CN(C)C[C@@H]2OCCCC[C@@H](C)Oc3ccc(NC(=O)Nc4ccc(F)cc4)cc3C(=O)N([C@H](C)CO)C[C@H]2C)cc1,.,.,.,.,.,0,.,.
Cc1cc(C)c(C#N)c(SCC(=O)Nc2ccc(S(=O)(=O)Nc3ncccn3)cc2)n1,-10,1,18*,1,0,0,12,3
Cc1cc(C)cc(C(=O)NCCn2cc(SCC(=O)N3CCOCC3)c3ccccc32)c1,-21,.,2,38*,2,-1,.,.
COc1ccc(S(=O)(=O)N(C)C[C@H]2Oc3ccc(NC(=O)Nc4ccc(F)cc4)cc3C(=O)N([C@@H](C)CO)C[C@H]2C)cc1,.,.,.,.,.,-1,.,.
CCOC(=O)c1c(NC(=O)c2ccc(S(=O)(=O)N3CCOCC3)cc2)sc2c1CCN(C(C)C)C2,1,-2,20*,25*,0,-1,34*,27*
O=C(CSc1nc2ccsc2c(=O)n1CC1CCC(C(=O)O)CC1)c1ccc(Cl)cc1 (centres undefined),-7,0,19*,14,-1,43*,16,10
CC1=C(C(=O)N(C)C)CC(CC(=O)NC(c2ccccc2)c2ccccc2)C(=O)N1Cc1ccc(F)cc1 (centres undefined),-7,.,14*,24*,-3,-3,11,3
CC=Cc1ccc2n(c1=O)C[C@@H]1[C@@H](CO)[C@H](C(=O)NCCc3cn(C)cn3)N(C(=O)C3CC3)[C@H]21 (mixture of isomers),.,.,.,.,.,-10,.,.
SMILES,TDP2 absorb,NSD2 HMT inh,MBD2 inh,UHRF1 binding,LEDGF integ inh,CASP6 VEID inh,UHRF1 ctr MBD2,MBD2 confirm
CCN1CCN(C(=S)Nc2cccc([N+](=O)[O-])c2)CC1,-3,9,-5,-2,-1,-4,.,.
CN1C(=O)c2cc(NC(=O)c3cccs3)ccc2OC[C@H]2O[C@@H](CC(=O)Nc3ccc4c(c3)COC4)CC[C@@H]21,.,.,.,.,.,-3,.,.
CC(C)=C1C(=O)NN(c2ccc(F)c(Cl)c2)C1=O,2,4,-2,-1,2,68*,.,.
O=C(O)c1ccc(/C=C2/SC(=S)N(Cc3ccccc3)C2=O)cc1,-1,2,2,3,-1,2,.,.
CCOC(=O)c1c(C)[nH]c(C)c1C(=O)CSc1nc2ccccc2[nH]1,-2,-3,3,-1,2,.,.,.
Cc1c(N2C(=O)/C(=C/c3cccc4ccccc34)SC2=S)c(=O)n(-c2ccccc2)n1C,-3,2,-2,31*,3,.,.,.
COC(=O)[C@]12C[C@H](CC(=O)NCCCN3CCCC3=O)C(=O)N(Cc3ccc(Cl)cc3Cl)C1=C[C@H](C1CCCC1)O[C@@H]2C,-5,.,15*,0,-4,.,13,3
CCCNC(=O)N1C[C@@H]2N[C@H](C1)C2c1ccc(-c2cccc(OC)c2)cc1 (some centres undefined),.,.,.,.,.,-2,.,.
CCN(CC)CCn1c2ccccc2c2cnc(N)c(C#N)c21,-7,.,16*,17,2,.,21*,33*
CCSc1ccc(C(=O)NCC(=O)O)cc1,-3,-3,1,2,1,1,.,.
NC(=O)C1=C[C@@H](c2csc3ccccc23)C[C@@H](OCCCCO)O1,-3,.,15*,-5,4,-3,0,1
CCCC(=O)Oc1ccc(N(C(=O)CCC)S(=O)(=O)c2cccc([N+](=O)[O-])c2)cc1,-1,1,17*,28*,8,.,6,3
Cc1ccc(CNC(=O)c2ccc(CS(=O)(=O)c3ccccc3C)o2)cc1,-4,.,33*,-3,2,3,4,6
CCC(C)NC(=O)CSc1nc2ccccc2c(=O)n1CCCN1CCCCC1 (centres undefined),-11,0,14*,0,-2,7,2,3
CCOC(=O)C1CCN(CC(=O)Nc2c(C(=O)OC)[nH]c3cccc(Cl)c23)CC1,-8,5,14*,-1,2,.,3,6
COc1cccc2c(=O)n(CC(=O)N3CCN(c4ccccc4)CC3)ccc12,6,.,-4,0,9,0,.,.
